ChEMBL document CHEMBL2380223, “A thiocarbamate inhibitor of endothelial lipase raises HDL cholesterol levels in mice” (Bioorg Med Chem Lett, 2013)
The source made the active and inactive calls. The rule behind the calls is not given here.

Assays:
Endothelial lipase [1] = target: T1, Endothelial lipase (Mus musculus, UniProt Q9WVG5); experiment: Inhibition of mouse EL expressed in HEK293 cells using PED-A1 as substrate by spectrophotometry; assay type: cell-based
T1 sequence (Q9WVG5 whole entry): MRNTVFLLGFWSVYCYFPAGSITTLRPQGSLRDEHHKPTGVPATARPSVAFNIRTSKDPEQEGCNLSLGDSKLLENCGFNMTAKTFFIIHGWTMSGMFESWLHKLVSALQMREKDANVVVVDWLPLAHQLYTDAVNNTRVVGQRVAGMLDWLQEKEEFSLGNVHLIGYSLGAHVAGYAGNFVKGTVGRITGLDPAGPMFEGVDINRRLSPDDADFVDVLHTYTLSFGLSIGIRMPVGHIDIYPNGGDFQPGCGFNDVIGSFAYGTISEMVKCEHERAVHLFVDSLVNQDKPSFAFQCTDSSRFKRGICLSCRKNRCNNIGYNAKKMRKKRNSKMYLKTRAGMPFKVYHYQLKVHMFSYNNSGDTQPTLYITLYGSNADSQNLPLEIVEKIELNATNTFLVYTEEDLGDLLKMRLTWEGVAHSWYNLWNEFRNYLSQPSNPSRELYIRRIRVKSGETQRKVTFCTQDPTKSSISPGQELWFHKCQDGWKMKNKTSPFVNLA

Endothelial lipase [2] = target: T2, Endothelial lipase (Homo sapiens, UniProt Q9Y5X9); experiment: (§1) Time dependent inhibition of human EL (19 to 500) expressed in HEK293 cells using PED-A1 as substrate by spectrophotometry; assay type: cell-based
T2 sequence (Q9Y5X9 whole entry): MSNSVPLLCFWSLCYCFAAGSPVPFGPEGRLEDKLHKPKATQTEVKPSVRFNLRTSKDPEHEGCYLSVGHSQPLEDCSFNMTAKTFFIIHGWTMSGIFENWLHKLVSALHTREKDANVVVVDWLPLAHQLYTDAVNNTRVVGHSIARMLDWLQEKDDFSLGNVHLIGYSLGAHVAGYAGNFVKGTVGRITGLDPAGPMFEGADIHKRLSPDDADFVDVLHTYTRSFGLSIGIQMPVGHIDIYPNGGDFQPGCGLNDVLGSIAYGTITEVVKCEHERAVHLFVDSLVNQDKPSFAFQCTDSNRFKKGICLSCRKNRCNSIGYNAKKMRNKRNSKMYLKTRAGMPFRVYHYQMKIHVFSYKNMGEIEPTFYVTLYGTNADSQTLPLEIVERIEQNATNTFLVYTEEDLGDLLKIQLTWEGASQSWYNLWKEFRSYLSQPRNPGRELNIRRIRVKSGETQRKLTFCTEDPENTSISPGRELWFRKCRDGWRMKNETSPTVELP

Mus musculus [3] = experiment: Increase in plasma HDL-C level in C57BL/6J HL-/- mouse at 100 mg/kg, ip administered for 2 days followed by a dose on 3rd day morning measured 1 hr post last dose relative to vehicle-treated control; assay type: functional; conditions: route intraperitoneal
Method in brief: (§2)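 C57BL/6J HL-/- (hepatic lipase knockout) mice dosed intraperitoneally with compound or vehicle for three days, at 10, 30 and 100 mg/kg. Plasma lipoproteins, including HDL-C, measured 1 h after the last dose. Percent increase is calculated against vehicle-treated controls, with significance testing between groups.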

Plasma = experiment: Plasma concentration in ip dosed C57BL/6J HL-/- mouse administered for 3 days measured 1 hr post last dose; assay type: ADME, organism-based; conditions: in vivo
Method in brief: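 In HL-/- mice given intraperitoneal doses (10, 30, 100 mg/kg) for three days, plasma compound concentrations were measured 1 h after the final dose. In individual animals, these were correlated with plasma HDL-C and phospholipids.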

[4] = target: Endothelial lipase (Mus musculus) (UniProt Q9WVG5); experiment: Inhibition of EL in C57BL/6J HL-/- mouse assessed as elevated plasma phospholipid level at 30 to 100 mg/kg, ip bid for 2 days followed by a dose on 3rd day morning measured 1 hr post last dose
[5] = target: T3, Endothelial lipase (Homo sapiens) (UniProt Q9Y5X9); experiment: as §1; assay type: cell-based
T3 sequence (whole entry): T2 sequence (Q9Y5X9 whole entry)

[6] = target: T4, Hepatic triacylglycerol lipase (Homo sapiens, UniProt P11150); experiment: Inhibition of human HL expressed in HEK293 cells using PED-A1 as substrate by spectrophotometry
T4 sequence (P11150 whole entry): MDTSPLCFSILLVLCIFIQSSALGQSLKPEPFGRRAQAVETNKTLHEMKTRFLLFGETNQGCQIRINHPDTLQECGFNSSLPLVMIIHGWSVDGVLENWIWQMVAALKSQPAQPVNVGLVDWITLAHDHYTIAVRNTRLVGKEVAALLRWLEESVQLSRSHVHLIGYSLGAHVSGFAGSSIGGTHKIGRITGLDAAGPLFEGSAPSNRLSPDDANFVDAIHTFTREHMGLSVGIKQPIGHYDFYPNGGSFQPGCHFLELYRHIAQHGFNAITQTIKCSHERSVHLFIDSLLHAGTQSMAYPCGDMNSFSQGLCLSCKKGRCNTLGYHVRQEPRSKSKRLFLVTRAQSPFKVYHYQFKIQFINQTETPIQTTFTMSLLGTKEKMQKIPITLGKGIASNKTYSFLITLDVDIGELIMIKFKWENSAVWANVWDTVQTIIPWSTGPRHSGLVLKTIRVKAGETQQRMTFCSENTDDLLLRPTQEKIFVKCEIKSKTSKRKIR

Mus musculus [7] = experiment: Increase in plasma HDL-C level in C57BL/6J mouse at 100 mg/kg, ip administered for 2 days followed by a dose on 3rd day morning measured 1 hr post last dose relative to vehicle-treated control; assay type: functional; conditions: route intraperitoneal
Method in brief: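 C57BL/6J mice given vehicle or compound intraperitoneally, five doses over three days; plasma HDL-C measured 1 h after the last dose. Tested at 100 mg/kg. Change is expressed relative to vehicle controls, as means ± SD, n = 8 per group, with significance tested against the vehicle group.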

Mus musculus [8] = experiment: Increase in plasma HDL-C level in C57BL/6J HL-/- mouse at 30 mg/kg, ip administered for 2 days followed by a dose on 3rd day morning measured 1 hr post last dose relative to vehicle-treated control; assay type: functional; conditions: route intraperitoneal; method in brief: as §2
Mus musculus [9] = experiment: Inhibition of EL in C57BL/6J HL-/- mouse assessed as elevated plasma HDL-C level at 30 to 100 mg/kg, ip bid for 2 days followed by a dose on 3rd day morning measured 1 hr post last dose; assay type: functional, organism-based; method in brief: as §2
Lipoprotein lipase = target: T5, Lipoprotein lipase (Homo sapiens, UniProt P06858); experiment: Inhibition of human LPL expressed in HEK293 cells using PED-A1 as substrate by spectrophotometry
T5 sequence (P06858 whole entry): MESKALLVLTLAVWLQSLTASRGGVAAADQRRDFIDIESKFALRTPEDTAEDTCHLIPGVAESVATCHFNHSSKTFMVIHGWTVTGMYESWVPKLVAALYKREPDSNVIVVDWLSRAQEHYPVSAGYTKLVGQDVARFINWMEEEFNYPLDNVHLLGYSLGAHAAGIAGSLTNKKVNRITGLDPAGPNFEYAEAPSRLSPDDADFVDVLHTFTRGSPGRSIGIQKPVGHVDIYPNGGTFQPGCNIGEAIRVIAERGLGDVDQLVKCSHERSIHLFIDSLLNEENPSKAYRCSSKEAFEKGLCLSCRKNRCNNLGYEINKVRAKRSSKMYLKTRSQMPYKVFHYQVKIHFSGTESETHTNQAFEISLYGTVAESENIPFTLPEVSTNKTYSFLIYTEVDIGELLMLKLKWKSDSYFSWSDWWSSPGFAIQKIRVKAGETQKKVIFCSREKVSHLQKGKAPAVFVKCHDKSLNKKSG

Q: `O=C(NCCCCCCc1ccccc1)OCc1ccccc1F` was tested. Which IC50 (Endothelial lipase [1]) did it give?
A: The IC50 was greater than 33000 nM.

Q: How did the IC50 (Endothelial lipase [1]) turn out when `O=C(NCCCCCCc1ccccc1)Oc1ccccc1F` was run?
A: The IC50 was 470 nM.

Q: For `O=C(NCCCCCOc1cc(F)cc(F)c1)SCc1nnc(-c2ccccc2)o1`, which IC50 (Endothelial lipase [2]) is on record?
A: Its IC50 is 23 nM.

Q: Which Activity (Mus musculus [3]) does the source give for `O=C(NCCCCCCc1ccccc1)SCc1ccccc1F` here?
A: The Activity was 77%.

Q: What about the Drug uptake (Plasma) of the same compound?
A: The Drug uptake was “Dose-dependent effect”.

Q: And the Activity [4]?
A: The Activity was “Active”.

Q: What about the inhibition [5] of the same compound?
A: The inhibition was “Active”.

Q: What about the IC50 [6] of the same compound?
A: Its IC50 is 1360 nM.

Q: And the Activity (Mus musculus [7])?
A: The Activity was 37%.

Q: What about the Activity (Mus musculus [8]) of the same compound?
A: The Activity was 23%.

Q: What about the Activity (Mus musculus [9]) of the same compound?
A: The Activity was “Active”.

Q: And the IC50 (Endothelial lipase [1])?
A: Its IC50 is 680 nM.

Q: What about the IC50 (Lipoprotein lipase) of the same compound?
A: The IC50 was 1690 nM.
